Test results as given in ChEMBL document CHEMBL4028913, “Discovery of Novel Potent VEGFR-2 Inhibitors Exerting Significant Antiproliferative Activity against Cancer Cell Lines” (J Med Chem, 2018).
Activity calls are given as the source filed them. The rule behind the calls is not given here.

Experiments:
[1] = target: T1, Vascular endothelial growth factor receptor 2 (Homo sapiens, UniProt P35968)
A-431 = test: Growth inhibition of human A431 cells at 10 uM after 72 hrs by CellTiter-Glo assay relative to control; assay type: functional; conditions: A-431, 72 h, read-out: GI
Summary of the method: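 A431 cells seeded at 2000–4000 cells/well and treated with 10 μM final compound, 0.1% DMSO, for 72 h at 37 °C, 5% CO2. Viability read by CellTiter-Glo. Inhibition ratio = 1 − Vsample/Vvehicle control; triplicate.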

MDA-MB-435 [2] = test: Growth inhibition of human MDA-MB-435 cells after 72 hrs by CellTiter-Glo assay; assay type: functional, cell-based; conditions: MDA-MB-435, 72 h
Summary of the method: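 Cells in exponential phase seeded at 2000–4000 cells/well, then exposed 72 h at 37 °C, 5% CO2 with 0.1% final DMSO. Single-point screen at 10 μM final. […] Read-out was CellTiter-Glo luminescence.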

CCRF-CEM = test: Cytotoxicity against human CCRF-CEM cells after 48 hrs by SRB assay; assay type: functional
Summary of the method: (§1)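 NCI-60 panel; cells grown in RPMI 1640 with 5% FBS and 2 mM L-glutamine, plated at 5000–40 000 cells/well by doubling time, preincubated 24 h (37 °C, 5% CO2). Drug added at five concentrations, 1-log steps from 10−4 to 10−8 M, for 48 h. Fixed with TCA, stained with 0.4% SRB, absorbance read at 515 nm. Percent growth computed against time-zero and untreated controls; GI50, TGI and LC50 derived.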

A549 = test: Cytotoxicity against human A549 cells after 48 hrs by SRB assay; assay type: functional; conditions: A549, 48 h
Summary of the method: as §1

NCI-H522 = test: Cytotoxicity against human NCI-H522 cells after 48 hrs by SRB assay; assay type: functional; conditions: NCI-H522, 48 h
Summary of the method: as §1

SF-539 = test: Cytotoxicity against human SF539 cells after 48 hrs by SRB assay; assay type: functional; conditions: SF-539, 48 h
Summary of the method: as §1

SNB-19 = test: Cytotoxicity against human SNB19 cells after 48 hrs by SRB assay; assay type: functional; conditions: SNB-19, 48 h
Summary of the method: as §1

SNB-75 = test: Cytotoxicity against human SNB75 cells after 48 hrs by SRB assay; assay type: functional; conditions: SNB-75, 48 h
Summary of the method: as §1

MDA-MB-435 [3] = test: Cytotoxicity against human MDA-MB-435 cells after 48 hrs by SRB assay; assay type: functional; conditions: MDA-MB-435, 48 h
Summary of the method: as §1

SK-MEL-2 = test: Cytotoxicity against human SK-MEL-2 cells after 48 hrs by SRB assay; assay type: functional; conditions: SK-MEL-2, 48 h
Summary of the method: as §1

SK-MEL-28 = test: Cytotoxicity against human SK-MEL-28 cells after 48 hrs by SRB assay; assay type: functional; conditions: SK-MEL-28, 48 h
Summary of the method: as §1

UACC-257 = test: Cytotoxicity against human UACC257 cells after 48 hrs by SRB assay; assay type: functional; conditions: UACC-257, 48 h
Summary of the method: (§2)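 NCI-60 panel, five doses at 1-log steps from 10−4 to 10−8 M. Cells grown in RPMI 1640 with 5% FBS and 2 mM L-glutamine, seeded at 5000–40 000 cells/well and preincubated 24 h. Tz plates were TCA-fixed at drug addition. Drug exposure 48 h at 37 °C, then TCA fixation, 0.4% SRB stain and absorbance at 515 nm. GI50 taken from percent growth relative to Tz and control.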

NCI/ADR-RES = test: Cytotoxicity against human NCI-ADR-RES cells after 48 hrs by SRB assay; assay type: functional
Summary of the method: as §1

DU-145 = test: Cytotoxicity against human DU145 cells after 48 hrs by SRB assay; assay type: functional; conditions: DU-145, 48 h
Summary of the method: as §1

MCF7 = test: Cytotoxicity against human MCF7 cells after 48 hrs by SRB assay; assay type: functional; conditions: MCF7, 48 h
Summary of the method: as §1

MDA-MB-231 = test: Cytotoxicity against human MDA-MB-231 cells after 48 hrs by SRB assay; assay type: functional; conditions: MDA-MB-231, 48 h
Summary of the method: as §1

T47D = test: Cytotoxicity against human T47D cells after 48 hrs by SRB assay; assay type: functional
Summary of the method: as §2

[4] = Potency index, ratio of sunitinib GI50 to test compound GI50 for human renal cancer cells; assay type: functional, Renal cancer cell
[5] = Potency index, ratio of test compound LC50 to sorafenib LC50 for human renal cancer cells; assay type: functional, Renal cancer cell
[6] = Potency index, ratio of test compound LC50 to sunitinib LC50 for human renal cancer cells; assay type: functional, Renal cancer cell
Leukemia cell = test: Potency index, ratio of sorafenib GI50 to test compound GI50 for human leukemia cells; assay type: functional
Summary of the method: (§3)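 GI50 is the concentration giving 50% reduction in net protein increase relative to control. Potency index is the reference-drug GI50 divided by the test-compound GI50.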

[7] = Potency index, ratio of sorafenib GI50 to test compound GI50 for human breast cancer cells; assay type: functional, Breast cancer cell
Summary of the method: as §3

[8] = Potency index, ratio of sunitinib GI50 to test compound GI50 for human non-small cell lung cancer cells; assay type: functional
[9] = Potency index, ratio of sunitinib GI50 to test compound GI50 for human CNS cancer cells; assay type: functional, CNS cancer cell
Summary of the method: as §3

[10] = target: Fibroblast growth factor receptor 4 (Homo sapiens) (UniProt P22455); test: Inhibition of human FGFR4 at 0.5 uM relative to control
[11] = target: Ephrin type-A receptor 7 (Homo sapiens) (UniProt Q15375); test: Inhibition of human EPHA7 at 0.5 uM relative to control
[12] = target: Receptor-type tyrosine-protein kinase FLT3 (Homo sapiens) (UniProt P36888); test: Inhibition of human Flt3 at 0.5 uM relative to control
[13] = target: TRAF2 and NCK-interacting protein kinase (Homo sapiens) (UniProt Q9UKE5); test: Inhibition of human TNIK at 0.5 uM relative to control
[14] = target: T1, Vascular endothelial growth factor receptor 2; conditions: at 10 µM
[15] = target: Mitogen-activated protein kinase kinase kinase 7 (Homo sapiens) (UniProt O43318); test: Inhibition of human TAK1 at 0.5 uM relative to control
[16] = read-out: LC50 (the source's name)

T1 sequence (P35968 whole entry): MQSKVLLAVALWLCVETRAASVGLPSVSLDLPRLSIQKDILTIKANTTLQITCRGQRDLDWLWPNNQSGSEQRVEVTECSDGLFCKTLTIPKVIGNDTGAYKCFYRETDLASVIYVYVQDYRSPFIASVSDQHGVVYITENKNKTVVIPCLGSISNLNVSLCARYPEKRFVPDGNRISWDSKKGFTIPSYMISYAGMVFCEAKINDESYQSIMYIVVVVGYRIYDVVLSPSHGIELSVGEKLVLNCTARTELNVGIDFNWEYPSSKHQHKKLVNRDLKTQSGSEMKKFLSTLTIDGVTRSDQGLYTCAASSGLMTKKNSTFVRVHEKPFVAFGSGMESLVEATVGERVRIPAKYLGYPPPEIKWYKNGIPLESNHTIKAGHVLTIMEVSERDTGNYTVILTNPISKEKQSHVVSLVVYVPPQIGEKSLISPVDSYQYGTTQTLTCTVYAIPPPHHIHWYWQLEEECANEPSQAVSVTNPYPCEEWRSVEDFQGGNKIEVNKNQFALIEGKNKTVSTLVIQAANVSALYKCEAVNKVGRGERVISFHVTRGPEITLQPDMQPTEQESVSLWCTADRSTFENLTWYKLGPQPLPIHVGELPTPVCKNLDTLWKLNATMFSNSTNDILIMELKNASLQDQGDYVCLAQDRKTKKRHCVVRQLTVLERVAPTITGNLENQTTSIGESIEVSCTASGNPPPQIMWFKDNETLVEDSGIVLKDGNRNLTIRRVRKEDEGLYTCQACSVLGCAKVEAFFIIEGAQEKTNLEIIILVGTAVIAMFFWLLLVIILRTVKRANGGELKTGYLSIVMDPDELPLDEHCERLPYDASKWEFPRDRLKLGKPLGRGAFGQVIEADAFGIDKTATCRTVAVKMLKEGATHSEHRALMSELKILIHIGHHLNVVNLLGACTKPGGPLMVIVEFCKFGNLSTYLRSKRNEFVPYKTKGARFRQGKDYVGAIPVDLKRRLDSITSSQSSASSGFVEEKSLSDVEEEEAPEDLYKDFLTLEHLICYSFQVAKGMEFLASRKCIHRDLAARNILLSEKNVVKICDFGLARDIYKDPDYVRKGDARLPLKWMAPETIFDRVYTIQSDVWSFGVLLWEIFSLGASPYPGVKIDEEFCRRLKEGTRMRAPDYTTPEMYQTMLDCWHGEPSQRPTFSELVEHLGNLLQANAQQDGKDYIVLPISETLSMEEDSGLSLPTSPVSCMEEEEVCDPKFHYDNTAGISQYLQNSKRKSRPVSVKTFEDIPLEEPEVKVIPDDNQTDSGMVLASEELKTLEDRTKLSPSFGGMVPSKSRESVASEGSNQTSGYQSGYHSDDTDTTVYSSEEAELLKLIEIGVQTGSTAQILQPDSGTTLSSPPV
Chain of Fibroblast growth factor receptor 4 (Homo sapiens) (P22455 22-802 limits assumed): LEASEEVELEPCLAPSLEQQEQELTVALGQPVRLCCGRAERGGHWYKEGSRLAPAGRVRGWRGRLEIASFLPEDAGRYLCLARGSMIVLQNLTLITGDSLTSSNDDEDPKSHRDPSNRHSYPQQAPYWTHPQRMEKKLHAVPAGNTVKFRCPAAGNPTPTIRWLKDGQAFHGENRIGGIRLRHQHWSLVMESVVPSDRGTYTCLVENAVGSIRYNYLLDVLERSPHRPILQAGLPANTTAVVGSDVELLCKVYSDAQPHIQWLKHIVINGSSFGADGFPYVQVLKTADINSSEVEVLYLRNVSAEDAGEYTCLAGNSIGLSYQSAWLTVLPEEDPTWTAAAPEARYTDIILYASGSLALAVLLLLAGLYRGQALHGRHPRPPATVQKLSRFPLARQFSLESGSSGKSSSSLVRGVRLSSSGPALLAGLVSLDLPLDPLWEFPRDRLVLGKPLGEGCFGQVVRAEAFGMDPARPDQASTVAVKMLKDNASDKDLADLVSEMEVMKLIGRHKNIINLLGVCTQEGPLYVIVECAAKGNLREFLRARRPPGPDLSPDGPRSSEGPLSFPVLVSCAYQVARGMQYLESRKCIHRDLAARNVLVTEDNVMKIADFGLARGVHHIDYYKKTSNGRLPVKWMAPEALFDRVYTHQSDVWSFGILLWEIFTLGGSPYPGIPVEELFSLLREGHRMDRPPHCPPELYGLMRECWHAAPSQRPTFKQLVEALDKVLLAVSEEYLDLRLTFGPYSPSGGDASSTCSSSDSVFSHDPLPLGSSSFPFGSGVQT
Chain of Receptor-type tyrosine-protein kinase FLT3 (Homo sapiens) (P36888 whole entry): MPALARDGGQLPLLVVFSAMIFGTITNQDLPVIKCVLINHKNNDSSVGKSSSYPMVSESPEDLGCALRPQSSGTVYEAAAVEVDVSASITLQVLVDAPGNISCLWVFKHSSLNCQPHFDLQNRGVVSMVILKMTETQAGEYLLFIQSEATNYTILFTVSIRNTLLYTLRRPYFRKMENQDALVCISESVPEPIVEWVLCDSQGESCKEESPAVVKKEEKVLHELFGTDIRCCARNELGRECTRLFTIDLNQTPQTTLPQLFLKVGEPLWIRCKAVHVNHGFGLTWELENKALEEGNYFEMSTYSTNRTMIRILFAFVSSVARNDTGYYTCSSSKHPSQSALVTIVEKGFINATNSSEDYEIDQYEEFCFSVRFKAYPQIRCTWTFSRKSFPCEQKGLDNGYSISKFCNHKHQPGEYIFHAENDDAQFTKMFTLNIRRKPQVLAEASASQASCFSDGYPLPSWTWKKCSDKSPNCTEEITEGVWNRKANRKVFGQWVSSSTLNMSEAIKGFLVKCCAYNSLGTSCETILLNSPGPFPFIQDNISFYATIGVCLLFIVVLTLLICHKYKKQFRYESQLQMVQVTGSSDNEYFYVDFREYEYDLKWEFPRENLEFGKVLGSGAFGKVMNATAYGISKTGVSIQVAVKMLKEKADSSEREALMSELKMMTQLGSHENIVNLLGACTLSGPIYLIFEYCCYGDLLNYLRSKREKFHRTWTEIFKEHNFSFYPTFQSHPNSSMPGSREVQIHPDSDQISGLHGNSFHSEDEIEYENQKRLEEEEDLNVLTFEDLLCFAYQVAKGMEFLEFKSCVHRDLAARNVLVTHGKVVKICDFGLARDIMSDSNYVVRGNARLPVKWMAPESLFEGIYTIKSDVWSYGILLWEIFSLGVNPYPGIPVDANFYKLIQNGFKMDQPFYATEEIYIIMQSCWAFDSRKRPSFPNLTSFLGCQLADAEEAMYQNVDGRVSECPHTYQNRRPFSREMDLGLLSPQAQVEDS
Chain of TRAF2 and NCK-interacting protein kinase (Homo sapiens) (Q9UKE5 whole entry, looked up): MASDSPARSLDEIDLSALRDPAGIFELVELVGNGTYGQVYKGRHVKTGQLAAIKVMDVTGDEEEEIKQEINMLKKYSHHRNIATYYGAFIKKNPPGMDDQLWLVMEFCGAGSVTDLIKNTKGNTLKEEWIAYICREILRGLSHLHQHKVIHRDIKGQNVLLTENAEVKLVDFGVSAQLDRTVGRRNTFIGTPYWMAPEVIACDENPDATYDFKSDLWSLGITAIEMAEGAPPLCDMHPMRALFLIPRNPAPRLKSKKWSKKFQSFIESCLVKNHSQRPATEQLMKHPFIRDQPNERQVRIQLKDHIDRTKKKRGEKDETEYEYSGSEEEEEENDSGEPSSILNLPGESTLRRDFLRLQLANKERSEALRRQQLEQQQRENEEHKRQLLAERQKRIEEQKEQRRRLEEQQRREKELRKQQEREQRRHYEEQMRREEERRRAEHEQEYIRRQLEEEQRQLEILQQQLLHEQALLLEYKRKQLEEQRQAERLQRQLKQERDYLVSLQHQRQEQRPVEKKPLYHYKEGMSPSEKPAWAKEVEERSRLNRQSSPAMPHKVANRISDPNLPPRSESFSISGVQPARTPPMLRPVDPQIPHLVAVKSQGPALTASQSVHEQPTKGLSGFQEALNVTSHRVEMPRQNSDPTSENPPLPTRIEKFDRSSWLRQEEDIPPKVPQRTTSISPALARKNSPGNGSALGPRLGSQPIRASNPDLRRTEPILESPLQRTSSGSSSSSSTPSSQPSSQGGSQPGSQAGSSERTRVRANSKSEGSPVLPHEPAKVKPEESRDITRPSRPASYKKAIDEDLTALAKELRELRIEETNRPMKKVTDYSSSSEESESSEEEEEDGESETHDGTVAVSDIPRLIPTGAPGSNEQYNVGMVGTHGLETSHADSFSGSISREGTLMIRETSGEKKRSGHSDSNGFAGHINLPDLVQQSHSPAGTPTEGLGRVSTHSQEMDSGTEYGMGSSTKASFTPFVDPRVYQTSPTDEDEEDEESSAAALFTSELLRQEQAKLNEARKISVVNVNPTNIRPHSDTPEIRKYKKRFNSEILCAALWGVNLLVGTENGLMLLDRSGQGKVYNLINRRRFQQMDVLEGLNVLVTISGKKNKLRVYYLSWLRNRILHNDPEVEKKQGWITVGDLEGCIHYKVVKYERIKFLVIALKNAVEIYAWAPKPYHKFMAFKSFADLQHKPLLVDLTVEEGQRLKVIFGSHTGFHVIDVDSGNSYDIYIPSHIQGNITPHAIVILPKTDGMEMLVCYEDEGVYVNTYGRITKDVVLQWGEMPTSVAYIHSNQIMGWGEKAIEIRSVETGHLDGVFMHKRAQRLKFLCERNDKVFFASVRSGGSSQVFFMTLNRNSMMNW
Chain of Mitogen-activated protein kinase kinase kinase 7 (Homo sapiens) (O43318 whole entry, looked up): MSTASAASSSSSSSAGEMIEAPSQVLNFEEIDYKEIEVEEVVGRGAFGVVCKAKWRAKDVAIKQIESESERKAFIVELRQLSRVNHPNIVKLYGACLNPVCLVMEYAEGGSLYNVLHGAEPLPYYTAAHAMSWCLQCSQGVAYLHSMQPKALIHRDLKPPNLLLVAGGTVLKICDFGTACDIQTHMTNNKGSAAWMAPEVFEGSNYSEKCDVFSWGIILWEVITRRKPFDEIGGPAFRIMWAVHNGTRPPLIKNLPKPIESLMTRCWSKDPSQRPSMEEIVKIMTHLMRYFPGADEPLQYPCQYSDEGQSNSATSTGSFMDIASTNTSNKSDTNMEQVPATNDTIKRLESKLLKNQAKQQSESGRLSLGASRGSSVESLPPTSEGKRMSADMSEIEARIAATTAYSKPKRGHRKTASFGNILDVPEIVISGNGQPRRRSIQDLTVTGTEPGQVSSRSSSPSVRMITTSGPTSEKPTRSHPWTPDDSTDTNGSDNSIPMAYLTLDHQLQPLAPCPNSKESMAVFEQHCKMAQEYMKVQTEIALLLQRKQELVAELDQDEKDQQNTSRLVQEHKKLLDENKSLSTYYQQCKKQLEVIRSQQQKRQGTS

SMILES: COc1cc2ncnc(Oc3ccc(NC(=O)Nc4ccc(CN5CCOCC5)c(C(F)(F)F)c4)c4ccccc34)c2cc1OC
- IC50 [1]: 0.0334 µM
- inhibition of growth at 10 µM (A-431): 57.7%
- IC50 (MDA-MB-435 [2]): 2.36 µM
- GI50 (CCRF-CEM): 1.17 µM
- TGI (CCRF-CEM): 40.7 µM
- CC50 (CCRF-CEM; [16]): > 100 µM
- GI50 (A549): 0.55 µM
- TGI (A549): 10.7 µM
- CC50 (A549; [16]): 81.3 µM
- GI50 (NCI-H522): 0.31 µM
- TGI (NCI-H522): 3.8 µM
- CC50 (NCI-H522; [16]): > 100 µM
- GI50 (SF-539): 1.58 µM
- TGI (SF-539): 19.5 µM
- CC50 (SF-539; [16]): 52.5 µM
- GI50 (SNB-19): 2.57 µM
- TGI (SNB-19): 14.1 µM
- CC50 (SNB-19; [16]): 43.6 µM
- GI50 (SNB-75): 1.05 µM
- TGI (SNB-75): 13.8 µM
- CC50 (SNB-75; [16]): 38.9 µM
- GI50 (MDA-MB-435 [3]): 0.37 µM
- TGI (MDA-MB-435 [3]): 3.39 µM
- CC50 (MDA-MB-435 [3]; [16]): 33.9 µM
- GI50 (SK-MEL-2): 1.48 µM
- TGI (SK-MEL-2): 13.8 µM
- CC50 (SK-MEL-2; [16]): > 100 µM
- GI50 (SK-MEL-28): 0.89 µM
- TGI (SK-MEL-28): 4.79 µM
- CC50 (SK-MEL-28; [16]): 42.7 µM
- GI50 (UACC-257): 0.79 µM
- TGI (UACC-257): 3.98 µM
- CC50 (UACC-257; [16]): 47.9 µM
- GI50 (NCI/ADR-RES): 0.76 µM
- TGI (NCI/ADR-RES): 58.9 µM
- CC50 (NCI/ADR-RES; [16]): > 100 µM
- GI50 (DU-145): 1.55 µM
- TGI (DU-145): 13.2 µM
- CC50 (DU-145; [16]): 44.7 µM
- GI50 (MCF7): 0.33 µM
- TGI (MCF7): 11 µM
- CC50 (MCF7; [16]): > 100 µM
- GI50 (MDA-MB-231): 1.15 µM
- TGI (MDA-MB-231): 7.94 µM
- CC50 (MDA-MB-231; [16]): 42.7 µM
- GI50 (T47D): 0.25 µM
- TGI (T47D): 4.27 µM
- CC50 (T47D; [16]): > 100 µM
- RatioGI50 [4]: 6.8
- RatioLC50 [5]: 2
- RatioLC50 [6]: 1.3
- RatioGI50 (Leukemia cell): 3.9 - 9.5
- RatioGI50 [7]: 3.9 - 9.5
- RatioGI50 [8]: 5 - 7.7
- RatioGI50 [9]: 1.1 - 3.7
- inhibition [10]: > 96%
- inhibition [11]: Active
- inhibition [12]: Active
- inhibition [13]: Active
- inhibition [14]: 97.8%
- inhibition [15]: Active
